Test results published in ChEMBL document CHEMBL3112507 (Bioorg Med Chem, 2014).
pIC50, pKi: −log10 of the molar value. Activity calls are given as the source filed them. The rule behind the calls is not given here.

Columns and labels:
[1] = molecular target: T1, Polyunsaturated fatty acid 5-lipoxygenase (Homo sapiens, UniProt P09917); test: Inhibition of 5-LOX (unknown origin) using arachidonic acid as substrate after 5 mins by EIA
T1 sequence (P09917 whole entry): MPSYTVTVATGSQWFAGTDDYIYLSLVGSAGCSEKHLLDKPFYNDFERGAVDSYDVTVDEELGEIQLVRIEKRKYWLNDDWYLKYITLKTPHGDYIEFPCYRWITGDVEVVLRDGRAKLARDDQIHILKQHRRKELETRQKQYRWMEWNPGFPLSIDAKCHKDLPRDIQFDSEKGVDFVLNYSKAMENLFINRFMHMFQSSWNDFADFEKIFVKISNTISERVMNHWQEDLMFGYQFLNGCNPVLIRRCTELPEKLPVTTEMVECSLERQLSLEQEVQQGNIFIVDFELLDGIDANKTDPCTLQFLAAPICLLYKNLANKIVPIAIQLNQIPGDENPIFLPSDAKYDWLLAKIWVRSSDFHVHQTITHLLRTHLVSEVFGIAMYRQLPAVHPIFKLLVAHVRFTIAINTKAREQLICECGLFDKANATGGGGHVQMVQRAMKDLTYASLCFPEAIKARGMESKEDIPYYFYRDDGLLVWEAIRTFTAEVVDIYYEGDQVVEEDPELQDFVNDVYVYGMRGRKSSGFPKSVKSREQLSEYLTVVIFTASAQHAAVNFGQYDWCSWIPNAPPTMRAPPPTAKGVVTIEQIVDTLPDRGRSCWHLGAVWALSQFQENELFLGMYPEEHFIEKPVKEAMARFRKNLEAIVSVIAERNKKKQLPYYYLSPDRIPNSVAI
Summary of the method: (§1)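 Test compounds dissolved in DMSO at 0.01, 0.1, 1, 10 and 100 µM. Each was added to 5-LOX enzyme in assay buffer, and the reaction was started with arachidonic acid substrate. Plates were shaken 5 min, chromogen was added, shaken 5 min more, then read at 490 nm. Blanks were buffer plus AA; positive controls were enzyme plus AA. Run in duplicate, means with deviation <5% used. Percent inhibition was calculated from lipoxygenase activity; IC50 derived from the concentration series.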

[2] = molecular target: T2, Polyunsaturated fatty acid 5-lipoxygenase (Homo sapiens) (UniProt P09917); test: Inhibition of 5-LOX (unknown origin) using arachidonic acid as substrate at 10 uM after 5 mins by EIA; summary of the method: as §1
T2 sequence (whole entry): T1 sequence (P09917 whole entry)

[3] = molecular target: T2, Polyunsaturated fatty acid 5-lipoxygenase (Homo sapiens); test: Inhibition of 5-LOX (unknown origin) using arachidonic acid as substrate at 1 uM after 5 mins by EIA; summary of the method: as §1
[4] = molecular target: T2, Polyunsaturated fatty acid 5-lipoxygenase (Homo sapiens); test: Inhibition of 5-LOX (unknown origin) using arachidonic acid as substrate at 100 uM after 5 mins by EIA; summary of the method: as §1
[5] = molecular target: T3, Prostaglandin G/H synthase 2 (Homo sapiens) (UniProt P35354); test: Inhibition of COX2 (unknown origin) by EIA
T3 sequence (whole entry): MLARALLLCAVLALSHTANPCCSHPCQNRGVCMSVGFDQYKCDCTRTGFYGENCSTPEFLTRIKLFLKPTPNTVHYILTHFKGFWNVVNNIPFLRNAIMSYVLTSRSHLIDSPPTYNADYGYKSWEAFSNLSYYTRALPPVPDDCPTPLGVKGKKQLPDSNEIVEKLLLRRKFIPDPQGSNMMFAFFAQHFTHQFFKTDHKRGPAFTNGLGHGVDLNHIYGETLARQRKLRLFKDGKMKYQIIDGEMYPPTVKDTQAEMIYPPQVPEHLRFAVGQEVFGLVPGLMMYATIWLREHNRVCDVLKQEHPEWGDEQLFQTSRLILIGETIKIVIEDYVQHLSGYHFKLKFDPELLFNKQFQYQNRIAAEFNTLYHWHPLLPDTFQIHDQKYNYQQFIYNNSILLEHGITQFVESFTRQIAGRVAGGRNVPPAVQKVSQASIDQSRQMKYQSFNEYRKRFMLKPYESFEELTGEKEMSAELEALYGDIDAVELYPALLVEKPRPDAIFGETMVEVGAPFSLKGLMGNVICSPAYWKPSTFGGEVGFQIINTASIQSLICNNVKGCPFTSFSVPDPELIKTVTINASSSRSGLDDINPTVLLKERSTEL

[6] = molecular target: T2, Polyunsaturated fatty acid 5-lipoxygenase (Homo sapiens); test: Inhibition of 5-LOX (unknown origin) using arachidonic acid as substrate at 0.01 uM after 5 mins by EIA; summary of the method: as §1
[7] = molecular target: Prostaglandin G/H synthase 1 (Homo sapiens) (UniProt P23219); test: Inhibition of COX1 (unknown origin) by EIA
[8] = molecular target: Phospholipase A2 (Homo sapiens) (UniProt P04054); test: Inhibition of PLA2 (unknown origin) by Ellman's method
[9] = molecular target: T2, Polyunsaturated fatty acid 5-lipoxygenase (Homo sapiens); test: Inhibition of 5-LOX (unknown origin) using arachidonic acid as substrate at 0.1 uM after 5 mins by EIA; summary of the method: as §1
[10] = molecular target: T1, Polyunsaturated fatty acid 5-lipoxygenase; test: (§2) Inhibition of 5-LOX (unknown origin) by UV-Vis spectrophotometry
Summary of the method: (§3)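 UV–visible spectral titration of the compounds with 5-LOX. Association constant Ka was obtained from 1/(Af−Aobs) = 1/(Af−Afc) + 1/(Ka[Af−Afc][L]). Ki was calculated as IC50/(1+[L]/Kd) using IC50 values from the enzyme immunoassay.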

[11] = molecular target: T2, Polyunsaturated fatty acid 5-lipoxygenase (Homo sapiens); test: as §2; summary of the method: as §3
[12] = test system: HeLa; test: Cytotoxicity against human HeLa cells assessed as cell viability at […] after 15 to 45 hrs by MTT assay; format: cell-based
[13] = molecular target: T1, Polyunsaturated fatty acid 5-lipoxygenase; test: Inhibition of 5-LOX (unknown origin) using arachidonic acid as substrate after 5 mins by EIA in presence of pig liver esterase
Summary of the method: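 Same 5-LOX colorimetric immunoassay kit procedure (compounds at 0.01–100 µM in DMSO, AA substrate, chromogen, 490 nm, duplicates). Ester compounds were first treated with pig liver esterase, extracted per a reported procedure, before addition to the 5-LOX enzyme.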

[14] = Octanol-water partition coefficient, log P of the compound; format: physicochemical

Phospholipase A2 (Homo sapiens), sequence (P04054 23-148 limits assumed): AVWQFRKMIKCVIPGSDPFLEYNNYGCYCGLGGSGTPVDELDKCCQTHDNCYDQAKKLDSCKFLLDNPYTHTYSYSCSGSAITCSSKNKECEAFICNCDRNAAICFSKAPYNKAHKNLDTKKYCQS
Prostaglandin G/H synthase 1 (Homo sapiens), sequence (P23219 whole entry): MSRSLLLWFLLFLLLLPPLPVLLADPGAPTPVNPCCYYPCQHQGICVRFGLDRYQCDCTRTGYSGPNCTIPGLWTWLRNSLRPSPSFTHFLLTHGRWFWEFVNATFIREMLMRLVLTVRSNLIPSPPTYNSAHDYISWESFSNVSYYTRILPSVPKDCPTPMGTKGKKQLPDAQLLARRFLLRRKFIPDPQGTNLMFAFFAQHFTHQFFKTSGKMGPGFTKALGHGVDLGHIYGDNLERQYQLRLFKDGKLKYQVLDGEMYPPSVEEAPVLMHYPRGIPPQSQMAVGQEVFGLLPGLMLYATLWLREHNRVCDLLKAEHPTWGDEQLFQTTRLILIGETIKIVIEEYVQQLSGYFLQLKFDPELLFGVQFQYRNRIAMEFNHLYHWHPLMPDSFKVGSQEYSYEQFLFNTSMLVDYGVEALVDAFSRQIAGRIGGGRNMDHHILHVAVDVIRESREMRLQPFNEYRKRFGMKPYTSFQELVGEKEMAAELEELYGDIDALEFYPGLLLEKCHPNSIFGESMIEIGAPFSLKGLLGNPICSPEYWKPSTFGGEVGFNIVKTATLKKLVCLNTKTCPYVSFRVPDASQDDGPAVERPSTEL

Row | pIC50 [1] | inhibition [2] | inhibition [3] | inhibition [4] | inhibition [5] | inhibition [6] | inhibition [7] | inhibition [8] | inhibition [9] | pKi [10] | Ka [11] | pIC50 [13] | logP [14] | SMILES | Activity [12]
1 | 8.80 | – | – | – | – | – | – | – | – | – | – | – | – | CC(C)(C)Sc1c(CC(C)(C)C(=O)O)n(Cc2ccc(Cl)cc2)c2ccc(OCc3ccc4ccccc4n3)cc12 [QUIFLAPON] | –
2 | 5.26 | 59.8% | 40.2% | 60.6% | inactive | 22.5% | inactive | inactive | 25.5% | – | – | – | – | COC(=O)[C@H]1CCCN1C(=O)C(=O)c1c[nH]c2ccccc12 | –
3 | 5.55 | 55.5% | 48.7% | 64.7% | inactive | 20% | inactive | inactive | 28.5% | 5.60 | 3.7 ×10⁴ /M | – | – | Cc1ccc(S(=O)(=O)n2cc(C(=O)C(=O)N[C@H](Cc3cnc[nH]3)C(=O)O)c3ccccc32)cc1 | –
4 | 6.22 | 68.8% | 53.5% | 74.3% | inactive | 27.3% | inactive | inactive | 45% | 6.29 | 2.6 ×10⁵ /M | – | – | Cc1ccc(S(=O)(=O)n2cc(C(=O)C(=O)N3CCC[C@@H]3C(=O)O)c3ccccc32)cc1 | –
5 | 7.01 | 87.6% | 59.5% | 90.6% | inactive | 42% | inactive | inactive | 50.5% | 7.02 | 1.1 ×10⁵ /M | – | – | Cc1ccc(S(=O)(=O)n2cc(C(=O)C(=O)N[C@H](CCC(=O)O)C(=O)O)c3ccccc32)cc1 | –
6 | – | 49.8% | 43.4% | 65% | inactive | 35% | inactive | inactive | 41.1% | – | – | – | – | COC(=O)[C@@H](Cc1c[nH]c2ccccc12)NC(=O)C(=O)c1c[nH]c2ccccc12 | –
7 | 8.01 | 85% | 67.7% | 98% | inactive | 50% | inactive | inactive | 51.5% | 8.02 | 2.32 ×10⁶ /M | 8.10 | 2.21 | COC(=O)CNC(=O)C(=O)c1cn(S(=O)(=O)c2ccc(C)cc2)c2ccccc12 | Non-toxic
8 | – | 45.5% | 40.8% | 65% | inactive | 30% | inactive | inactive | 37.7% | – | – | – | – | COC(=O)[C@@H](Cc1cnc[nH]1)NC(=O)C(=O)c1c[nH]c2ccccc12 | –
9 | 5.08 | 51.2% | 44.8% | 55% | inactive | 36% | inactive | inactive | 40% | – | – | – | – | COC(=O)CC[C@@H](NC(=O)C(=O)c1c[nH]c2ccccc12)C(=O)OC | –
10 | 6.05 | 60.3% | 51.8% | 65% | inactive | 18.5% | inactive | inactive | 35.2% | 6.09 | 1.06 ×10⁵ /M | 6.89 | 2.12 | COC(=O)CC[C@@H](NC(=O)C(=O)c1cn(S(=O)(=O)c2ccc(C)cc2)c2ccccc12)C(=O)OC | –
11 | 6.48 | 69.3% | 54.5% | 72% | inactive | 38.5% | inactive | inactive | 48.7% | 6.49 | 1.2 ×10⁵ /M | 6.12 | 2.19 | COC(=O)[C@H]1CCCN1C(=O)C(=O)c1cn(S(=O)(=O)c2ccc(C)cc2)c2ccccc12 | –
12 | 8.00 | 81.5% | 67.3% | 85% | inactive | 51% | inactive | inactive | 56.5% | 8.00 | 3.6 ×10⁵ /M | – | – | Cc1ccc(S(=O)(=O)n2cc(C(=O)C(=O)N[C@H](Cc3c[nH]c4ccccc34)C(=O)O)c3ccccc32)cc1 | –
13 | 7.28 | 75.5% | 62.7% | 80.4% | inactive | 45.5% | inactive | inactive | 55.3% | 7.43 | 6.67 ×10⁵ /M | 7.85 | 2.34 | COC(=O)[C@@H](Cc1c[nH]c2ccccc12)NC(=O)C(=O)c1cn(S(=O)(=O)c2ccc(C)cc2)c2ccccc12 | –
14 | 8.07 | 91.2% | 78.4% | 97.5% | inactive | 57.4% | inactive | inactive | 63.5% | 8.08 | 2.07 ×10⁶ /M | – | – | Cc1ccc(S(=O)(=O)n2cc(C(=O)C(=O)NCC(=O)O)c3ccccc32)cc1 | Non-toxic
15 | 5.46 | 55.5% | 47.8% | 70% | inactive | 40% | inactive | inactive | 46.2% | – | – | – | – | COC(=O)CNC(=O)C(=O)c1c[nH]c2ccccc12 | –
16 | 5.36 | 58.2% | 45.3% | 63.8% | inactive | 30% | inactive | inactive | 40.5% | 5.38 | 1.01 ×10⁴ /M | 5.53 | 1.98 | COC(=O)[C@@H](Cc1cnc[nH]1)NC(=O)C(=O)c1cn(S(=O)(=O)c2ccc(C)cc2)c2ccccc12 | –
